“And” between values parts separate entries of the source, which are not always exact repeats. Identical values can stand only once. The source made the active and inactive calls.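 The calls were made as follows: active = inhibition above 20% at 50 µM; inactive = the rest.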

In general, inhibition refers to the change of the read-out against control, counted positive when it falls.

This test concerns the target Kelch-like ECH-associated protein 1 (Homo sapiens) (UniProt Q14145). The test can be described thus: Keap1 Kelch binding to Nrf2 peptide inhibition, confirmation, orthogonal assay for Keap1-Nrf2 interaction inhibitor project, biophysical, competitive SPR, dry powder (AID 651876). As to conditions: stronger effect = higher value. Put shortly: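 timing = Kelch–compound preincubation at room temperature, SPR injection at 25 °C | assay system = Keap1 Kelch domain, biochemical | amount = 40 nM Kelch domain | doses = compound at 5 or 50 µM | read-out basis = % inhibition via free Kelch domain fraction | measured by = Double-referenced SPR association slopes | also added = biotinylated 16mer Nrf2 peptide captured on streptavidin CM5 surface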

Kelch-like ECH-associated protein 1 (Homo sapiens), sequence (Q14145 whole entry, looked up, the tested form may be a part): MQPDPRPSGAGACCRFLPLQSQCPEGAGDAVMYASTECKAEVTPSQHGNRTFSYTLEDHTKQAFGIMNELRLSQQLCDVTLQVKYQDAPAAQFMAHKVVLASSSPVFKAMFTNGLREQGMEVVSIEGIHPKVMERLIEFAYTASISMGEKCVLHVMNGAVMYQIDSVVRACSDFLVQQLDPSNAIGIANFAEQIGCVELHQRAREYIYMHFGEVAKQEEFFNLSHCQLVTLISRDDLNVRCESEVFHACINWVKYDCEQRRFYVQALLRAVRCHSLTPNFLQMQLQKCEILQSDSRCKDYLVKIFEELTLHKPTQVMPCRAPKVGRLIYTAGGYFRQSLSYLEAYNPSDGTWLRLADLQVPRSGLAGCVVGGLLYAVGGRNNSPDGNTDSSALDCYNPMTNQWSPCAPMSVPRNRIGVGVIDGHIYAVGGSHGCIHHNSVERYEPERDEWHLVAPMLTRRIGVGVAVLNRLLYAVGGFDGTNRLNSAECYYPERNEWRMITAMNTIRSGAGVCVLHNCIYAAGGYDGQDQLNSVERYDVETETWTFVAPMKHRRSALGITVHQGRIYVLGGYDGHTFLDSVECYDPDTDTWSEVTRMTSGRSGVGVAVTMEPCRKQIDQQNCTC

Regarding `O=C(O)[C@H]1CCCC[C@H]1C(=O)NC(CN1C(=O)c2ccccc2C1=O)c1ccccc1` (stereo not given in full), the inhibition by setting is: (at 50 µM) 0.3% (inactive); (inhibition, at 5 µM) 0.3%. For `O=C(O)C1CCCCC1C(=O)N1CCc2ccccc2[C@H]1C(=O)NC12CC3CC(CC(C3)C1)C2` (stereo not given in full), the inhibition by setting is: (at 50 µM) -0.6% (inactive); (inhibition, at 5 µM) -11.6%.

With `O=C(O)C1CCCCC1C(=O)N1CCc2ccccc2[C@H]1C(=O)NCCc1ccccc1` (stereo not given in full), the inhibition is -3.7% (inactive) (at 50 µM) and -5.5% (inhibition, at 5 µM). Consider `NC(=O)[C@H]1CCCC[C@H]1C(=O)N1CCc2ccccc2[C@H]1CN1C(=O)c2ccccc2C1=O`, for which the inhibition runs as follows: (at 50 µM) 36.7%; (inhibition, at 5 µM) 5.6%. Turning to `Cc1ccc(S(=O)(=O)Nc2cc(C(C(=O)OC(C)C)C(=O)C(F)(F)F)c(O)c3ccccc23)c(C)c1` (stereo not given), the inhibition (at 50 µM) is 97% and the inhibition (inhibition, at 5 µM) is 57.8%. In the same order, the values of `CC(C)OC(=O)C(C(=O)C(F)(F)F)c1cc(NS(=O)(=O)c2ccccc2)c2ccccc2c1O` (stereo not given) are 59% and 12.7%.

Turning to `Cc1ccc(S(=O)(=O)NC2=CC(=N[C@@H](C)C(=O)OC(C)(C)C)C(=O)c3ccccc32)c(C)c1`, the inhibition runs as follows: (at 50 µM) 10.5% (inactive); (inhibition, at 5 µM) -5.37%. In the same order, the values of `O=C(O)CC(=O)N1CCc2ccccc2C1CN1C(=O)c2ccccc2C1=O` (stereo not given) are 2.1% (inactive) and -2.4%. With `O=C(NC[C@@H]1c2ccccc2CCN1C(=O)[C@@H]1CCCC[C@@H]1C(=O)O)c1ccc(CCl)cc1`, the inhibition runs as follows: (at 50 µM) 22.7%; (inhibition, at 5 µM) -1%. Take `Cc1ccc(S(=O)(=O)NNc2nc(NCC(N)=O)nc3ccccc23)cc1`: the inhibition (at 50 µM) is -9.9% (inactive) and the inhibition (inhibition, at 5 µM) was -3.5%.

With `O=C(O)[C@H]1CCCC[C@H]1C(=O)N1CCc2ccccc2[C@H]1CNS(=O)(=O)c1ccccc1`, the inhibition by setting is: (at 50 µM) 12.9% (inactive); (inhibition, at 5 µM) -3.1%. In the case of `COC(=O)[C@H]1CCCC[C@H]1C(=O)N1CCc2ccccc2[C@H]1CN1C(=O)c2ccccc2C1=O`, the inhibition is, setting by setting: (at 50 µM) 1.6% (inactive); (inhibition, at 5 µM) -0.6%. As to `O=C(O)CCCC(=O)N1CCc2ccccc2C1CN1C(=O)c2ccccc2C1=O` (stereo not given), the inhibition reads like this: (at 50 µM) 2.3% (inactive); (inhibition, at 5 µM) 6.4%. As for `CC(C)CNc1nc(NS(=O)(=O)c2ccccc2)c2ccccc2n1`, the inhibition reads like this: (at 50 µM) 3.3% (inactive); (inhibition, at 5 µM) 1%. Regarding `O=C(O)C1CCCCC1C(=O)N1CCc2ccccc2C1CN1Cc2ccccc2C1=O` (stereo not given), the inhibition is, setting by setting: (at 50 µM) 77.7%; (inhibition, at 5 µM) 27.7%. The like results for `Cc1ccc(S(=O)(=O)NC[C@@H]2c3ccccc3CCN2C(=O)[C@@H]2CCCC[C@@H]2C(=O)O)c(C)c1` were, in that order, 17.1% (inactive) and 0.1%. As to `O=C(NCCCN1CCOCC1)c1ccccc1C(=O)NC[C@@H]1c2ccccc2CCN1C(=O)C1CCCCC1C(=O)O` (stereo not given in full), the inhibition reads like this: (at 50 µM) 43.8%; (inhibition, at 5 µM) 6.9%. Consider `O=C(NCCO)c1ccccc1C(=O)NC[C@@H]1c2ccccc2CCN1C(=O)C1CCCCC1C(=O)O` (stereo not given in full), for which the inhibition (at 50 µM) was 32.1% and the inhibition (inhibition, at 5 µM) worked out at 7.5%. For `Cc1cc(C)c(S(=O)(=O)Nc2cc(C(C(=O)OC(C)C)C(=O)C(F)(F)F)c(O)c3ccccc23)c(C)c1` (stereo not given), the inhibition was 105% (at 50 µM) and 79.7% (inhibition, at 5 µM).

As for `NC(=O)c1ccccc1C(=O)NC[C@@H]1c2ccccc2CCN1C(=O)[C@@H]1CCCC[C@@H]1C(=O)O`, the inhibition reads like this: (at 50 µM) 83%; (inhibition, at 5 µM) 38.6%. With `Cc1cc(C)c(S(=O)(=O)Nc2nc(C(C(=O)OC(C)C)C(=O)C(F)(F)F)nc3ccccc23)c(C)c1` (stereo not given), the inhibition was 1.9% (inactive) (at 50 µM) and -4.5% (inhibition, at 5 µM). The like results for `O=C(O)CCC(=O)N1CCc2ccccc2C1CN1C(=O)c2ccccc2C1=O` (stereo not given) were, in that order, 11.4% (inactive) and -2.3%. Turning to `O=C(NC[C@@H]1c2ccccc2CCN1C(=O)[C@@H]1CCCC[C@@H]1C(=O)O)c1ccccc1CO`, the inhibition by setting is: (at 50 µM) 39.3%; (inhibition, at 5 µM) 7.3%.

With `CC(=O)Nc1cc(NS(=O)(=O)c2c(C)cc(C)cc2C)c2ccccc2c1O`, the inhibition (at 50 µM) was 13.9% (inactive) and the inhibition (inhibition, at 5 µM) was found to be 9.6%.

With `Cc1cc(C)c(S(=O)(=O)Nc2nc(NCCO)nc3ccccc23)c(C)c1`, the inhibition (at 50 µM) is 6.8% (inactive) and the inhibition (inhibition, at 5 µM) was 3.6%.

Regarding `COC(=O)C1CCCCC1C(=O)N1CCc2ccccc2C1CN1C(=O)c2ccccc2C1=O` (stereo not given), the inhibition reads like this: (at 50 µM) 6.8% (inactive); (inhibition, at 5 µM) 3.3%. Turning to `O=C1c2ccccc2C(=O)N1CC1=NCCc2ccccc21`, the inhibition (at 50 µM) was -0.2% (inactive) and the inhibition (inhibition, at 5 µM) came out at 1.1%. As to `Cc1ccc(S(=O)(=O)NC(=O)[C@@H]2c3ccccc3CCN2C(=O)[C@@H]2CCCC[C@@H]2C(=O)O)cc1`, the inhibition (inhibition, at 5 µM) is 0.2% and -3.9%. As for `CCOC(=O)C(C(=O)OCC)c1cc(CN2C(=O)c3ccccc3C2=O)c2ccccc2n1`, the inhibition by setting is: (at 50 µM) 8.32% (inactive); (inhibition, at 5 µM) 11.9%. For the compound `O=C(O)C1CCCCC1C(=O)N1CCc2ccccc2C1CN1C(=O)[C@H]2CCCC[C@H]2C1=O` (stereo not given in full), the inhibition is 65.5% (at 50 µM) and 19.1% (inhibition, at 5 µM).

In the case of `O=C(O)C1CCCCC1C(=O)Nc1ccccc1CN1C(=O)c2ccccc2C1=O` (stereo not given), the inhibition is, setting by setting: (at 50 µM) 5.5% (inactive); (inhibition, at 5 µM) 3.8%. For the compound `O=C(O)C1CCCCC1C(=O)N1CCc2ccccc2C1c1ccccc1` (stereo not given), the inhibition is, setting by setting: (at 50 µM) 3.2% (inactive); (inhibition, at 5 µM) -2%.

Regarding `O=C(O)C1CCCCC1C(=O)N1CCc2ccccc2C1CN1C(=O)Cc2ccccc2C1=O` (stereo not given), the inhibition (at 50 µM) was 77% and the inhibition (inhibition, at 5 µM) is 36.6%. In the case of `O=C(NCCc1ccccc1)c1ccccc1C(=O)NC[C@@H]1c2ccccc2CCN1C(=O)C1CCCCC1C(=O)O` (stereo not given in full), the inhibition was 47.1% (at 50 µM) and 3.3% (inhibition, at 5 µM). For `O=C(O)[C@H]1CCCC[C@H]1C(=O)N1CCc2ccccc2C1CCN1C(=O)c2ccccc2C1=O` (stereo not given in full), the inhibition is 8.8% (inactive) and 2.3% (inactive) (at 50 µM); -2.2% and 0.5% (inhibition, at 5 µM). For `O=C(NC[C@@H]1c2ccccc2CCN1C(=O)[C@@H]1CCCC[C@@H]1C(=O)O)c1ccc(CN2CCOCC2)cc1`, the inhibition is 24.9% (at 50 µM) and -1.2% (inhibition, at 5 µM). For `O=C(NC[C@@H]1c2ccccc2CCN1C(=O)[C@@H]1CCCC[C@@H]1C(=O)O)c1ccccc1`, the inhibition was -3.5% (inactive) (at 50 µM) and 1.5% (inhibition, at 5 µM). Take `O=C(O)[C@H]1CCCC[C@H]1C(=O)N1CCC2=C(CCCC2)C1CN1C(=O)c2ccccc2C1=O` (stereo not given in full): the inhibition (inhibition, at 5 µM) was 12.5% and -3.6%.

In the case of `Cc1cc(C)c(S(=O)(=O)Nc2cc(C(C(=O)OCc3ccccc3)C(=O)OCc3ccccc3)c(O)c3ccccc23)c(C)c1`, the inhibition (at 50 µM) was 7.1% (inactive) and the inhibition (inhibition, at 5 µM) was determined as 4.69%. Turning to `O=C(O)[C@H]1CCCC[C@H]1C(=O)N1CCc2ccccc2[C@H]1CNS(=O)(=O)c1ccc([N+](=O)[O-])cc1`, the inhibition was 26.7% (at 50 µM) and 4% (inhibition, at 5 µM).

In the case of `Cc1ccc(S(=O)(=O)NNc2nc(N3CC(O)CC3C(=O)O)nc3ccccc23)cc1` (stereo not given), the inhibition is, setting by setting: (at 50 µM) -0.9% (inactive); (inhibition, at 5 µM) -1.1%.

In the case of `Cc1ccc(S(=O)(=O)Nc2cc(C(C(=O)OC(C)C)C(=O)C(F)(F)F)c(O)c3ccccc23)cc1` (stereo not given), the inhibition is 80.3% (at 50 µM) and 30.2% (inhibition, at 5 µM). For `COC(=O)C(C(=O)OC)c1cc(NS(=O)(=O)c2c(C)cc(C)cc2C)c2ccccc2c1O`, the inhibition (at 50 µM) is 93.1% and the inhibition (inhibition, at 5 µM) is 65.9%.

With `O=C(O)[C@H]1C2C=CC(C2)[C@H]1C(=O)N1CCc2ccccc2C1CN1C(=O)c2ccccc2C1=O` (stereo not given in full), the inhibition (at 50 µM) was 42.4% and the inhibition (inhibition, at 5 µM) stood at 4.9%.

Regarding `CCOC(=O)C(C(=O)OCC)c1nc(NS(=O)(=O)c2c(C)cc(C)cc2C)c2ccccc2n1`, the inhibition reads like this: (at 50 µM) -2.5% (inactive); (inhibition, at 5 µM) -6%. Take `CCOC(=O)C(C(=O)OCC)c1cc(CNS(=O)(=O)c2ccc(C)cc2C)c2ccccc2n1`: the inhibition by setting is: (at 50 µM) 4.8% (inactive); (inhibition, at 5 µM) 3.9%. `Cc1ccccc1S(=O)(=O)Nc1cc(C(C(=O)OC(C)C)C(=O)C(F)(F)F)c(O)c2ccccc12` (stereo not given): the inhibition by setting is: (at 50 µM) 86.4%; (inhibition, at 5 µM) 49.5%. Turning to `O=C(O)/C=C\C(=O)N1CCc2ccccc2C1CN1C(=O)c2ccccc2C1=O` (stereo not given), the inhibition was 21.5% (at 50 µM) and 1.1% (inhibition, at 5 µM). On to `O=C(O)C1CCCCC1C(=O)N1CCCCC1CN1C(=O)c2ccccc2C1=O` (stereo not given), for which the inhibition reads like this: (at 50 µM) 13.5% (inactive); (inhibition, at 5 µM) 0.4%. `Cc1cc(C)c(S(=O)(=O)Nc2ncnc3ccccc23)c(C)c1`: the inhibition by setting is: (at 50 µM) 1.5% (inactive); (inhibition, at 5 µM) -0.6%. For the compound `C=CC(=O)NC[C@@H]1c2ccccc2CCN1C(=O)[C@@H]1CCCC[C@@H]1C(=O)O`, the inhibition is, setting by setting: (at 50 µM) 1.1% (inactive); (inhibition, at 5 µM) -5.2%.

On to `O=C(O)[C@H]1CCCC[C@H]1C(=O)N1CCc2ccccc2[C@H]1CNc1nc(Cl)nc2ccccc12`, for which the inhibition (at 50 µM) was 3.7% (inactive) and the inhibition (inhibition, at 5 µM) was -1.3%.

As to `O=C(Cc1ccccc1)NC[C@@H]1c2ccccc2CCN1C(=O)[C@@H]1CCCC[C@@H]1C(=O)O`, the inhibition was 36.9% (at 50 µM) and 7% (inhibition, at 5 µM).

Turning to `O=C(O)c1ccccc1C(=O)NC[C@@H]1c2ccccc2CCN1C(=O)[C@@H]1CCCC[C@@H]1C(=O)O`, the inhibition is 9.5% (inactive) (at 50 µM) and 0.9% (inhibition, at 5 µM). In the same order, the values of `COc1ccc(CCN=C2C=C(NS(=O)(=O)c3c(C)cc(C)cc3C)c3ccccc3C2=O)cc1` are 8% (inactive) and 0%.

As to `O=C(NC[C@@H]1c2ccccc2CCN1C(=O)[C@@H]1CCCC[C@@H]1C(=O)O)OCC1c2ccccc2-c2ccccc21`, the inhibition (at 50 µM) was 3.6% (inactive) and the inhibition (inhibition, at 5 µM) was 5%.
